Measured values taken from ChEMBL document CHEMBL4622996, “Discovery of Vixotrigine: A Novel Use-Dependent Sodium Channel Blocker for the Treatment of Trigeminal Neuralgia” (ACS Med Chem Lett, 2020).
Activity calls are given as the source filed them. The calls are words filed in the database; no cut-off is given here.

Columns and labels:
[1] = target: T1, Sodium channel protein type 3 subunit alpha (Homo sapiens, UniProt Q9NY46); test: Inhibition of Nav1.3 (unknown origin) expressed in HEK293 cells assessed as inhibition of sodium current incubated for 3 to 3.5 mins by electrophysiology assay; assay type: cell-based
How it was run: (§1)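 HEK293 cells stably expressing NaV1.3, grown in DMEM-F12 with 10% FBS at 37 °C, dissociated at 50–70% confluency; IonWorksHT planar patch clamp at 21–23 °C, amphotericin perforated access; intracellular K-gluconate 100, KCl 40, MgCl2 3.2, EGTA 3, HEPES 5 mM, pH 7.3.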
Target sequence in this assay (Q9NY46 whole entry): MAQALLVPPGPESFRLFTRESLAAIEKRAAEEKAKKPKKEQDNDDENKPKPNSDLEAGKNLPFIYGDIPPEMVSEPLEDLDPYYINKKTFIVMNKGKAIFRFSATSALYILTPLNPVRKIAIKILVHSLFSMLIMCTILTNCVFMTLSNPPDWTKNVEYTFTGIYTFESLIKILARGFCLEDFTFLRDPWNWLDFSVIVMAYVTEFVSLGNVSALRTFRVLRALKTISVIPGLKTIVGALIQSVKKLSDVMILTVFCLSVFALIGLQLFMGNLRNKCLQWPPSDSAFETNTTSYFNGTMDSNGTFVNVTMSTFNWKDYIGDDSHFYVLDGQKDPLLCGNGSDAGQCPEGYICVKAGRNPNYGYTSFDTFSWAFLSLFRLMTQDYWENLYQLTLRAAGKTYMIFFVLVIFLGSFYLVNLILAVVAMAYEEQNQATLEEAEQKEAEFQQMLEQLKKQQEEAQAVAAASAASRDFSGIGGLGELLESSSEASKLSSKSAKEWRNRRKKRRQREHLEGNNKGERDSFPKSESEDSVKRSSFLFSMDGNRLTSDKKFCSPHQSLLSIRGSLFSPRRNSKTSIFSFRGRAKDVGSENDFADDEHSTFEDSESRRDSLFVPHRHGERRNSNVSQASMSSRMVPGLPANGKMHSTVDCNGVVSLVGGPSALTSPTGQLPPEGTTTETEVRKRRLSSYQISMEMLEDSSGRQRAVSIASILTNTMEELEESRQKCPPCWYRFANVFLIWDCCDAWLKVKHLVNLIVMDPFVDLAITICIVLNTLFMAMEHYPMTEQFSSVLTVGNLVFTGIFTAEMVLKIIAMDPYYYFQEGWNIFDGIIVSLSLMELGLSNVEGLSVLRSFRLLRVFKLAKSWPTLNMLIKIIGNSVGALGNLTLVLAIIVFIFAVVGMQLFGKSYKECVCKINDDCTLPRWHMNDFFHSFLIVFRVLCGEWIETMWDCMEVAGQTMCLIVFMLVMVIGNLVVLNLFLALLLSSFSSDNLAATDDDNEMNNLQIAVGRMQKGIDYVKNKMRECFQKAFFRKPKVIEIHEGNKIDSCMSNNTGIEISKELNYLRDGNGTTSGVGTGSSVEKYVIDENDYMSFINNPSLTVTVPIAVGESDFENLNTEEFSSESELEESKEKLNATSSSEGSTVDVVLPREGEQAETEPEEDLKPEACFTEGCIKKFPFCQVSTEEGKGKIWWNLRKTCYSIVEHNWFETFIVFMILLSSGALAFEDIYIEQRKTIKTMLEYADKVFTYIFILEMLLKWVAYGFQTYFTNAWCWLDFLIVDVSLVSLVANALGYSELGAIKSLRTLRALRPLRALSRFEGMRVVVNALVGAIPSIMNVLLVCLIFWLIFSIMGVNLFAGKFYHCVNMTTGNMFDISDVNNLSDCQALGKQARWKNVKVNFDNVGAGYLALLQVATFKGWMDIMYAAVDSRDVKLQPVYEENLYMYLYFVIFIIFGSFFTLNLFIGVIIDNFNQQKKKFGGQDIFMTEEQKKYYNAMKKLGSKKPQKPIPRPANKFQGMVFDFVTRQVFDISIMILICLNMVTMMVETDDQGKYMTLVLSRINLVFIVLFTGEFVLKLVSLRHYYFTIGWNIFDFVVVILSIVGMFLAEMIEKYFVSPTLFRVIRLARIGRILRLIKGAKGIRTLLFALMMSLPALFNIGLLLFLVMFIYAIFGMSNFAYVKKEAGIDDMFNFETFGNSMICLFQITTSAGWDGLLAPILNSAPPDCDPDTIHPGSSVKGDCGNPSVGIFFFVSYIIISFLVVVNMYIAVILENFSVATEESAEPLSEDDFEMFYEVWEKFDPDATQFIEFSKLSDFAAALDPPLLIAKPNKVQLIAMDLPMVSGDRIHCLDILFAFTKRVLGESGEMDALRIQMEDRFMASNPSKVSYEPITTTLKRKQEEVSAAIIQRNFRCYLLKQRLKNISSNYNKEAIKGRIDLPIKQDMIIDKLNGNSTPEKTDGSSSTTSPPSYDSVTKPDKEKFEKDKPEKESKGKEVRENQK

[2] = target: Voltage-gated inwardly rectifying potassium channel KCNH2 (Homo sapiens, UniProt Q12809); test: Inhibition of human ERG; settings: for inhibition (INH): human
[3] = target: T1, Sodium channel protein type 3 subunit alpha; test: Inhibition of Nav1.3 (unknown origin) expressed in HEK293 cells assessed as 15% inhibition of sodium current incubated for 3 to 3.5 mins by electrophysiology assay; assay type: cell-based; how it was run: as §1
Target sequence in this assay (Q9NY46 whole entry, looked up): as the sequence (Q9NY46 whole entry) above

[4] = organism: Homo sapiens; test: Selectivity ratio of UD15 to IC50 of Nav1.3 (unknown origin) expressed in HEK293 cells; assay type: cell-based
[5] = tested on: Rattus norvegicus; test: Antinociceptive activity in rat model of chronic constriction injury-induced neuropathic pain assessed as inhibition of CCI-induced mechanical allodynia at 30 mg/kg, po BID administered 22 days post surgery and measured on day 1, 6 and 8; assay type: functional, organism-based
How it was run: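 Chronic constriction injury model of neuropathic pain. Dosed orally twice daily as the positive-control arm of a study that also tested 0.5 and 5 mg/kg oral BID groups. Dosing started during day 22. Mechanical allodynia was measured on dosing days 1, 6 and 8.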

[6] = Fraction unbound in rat brain; assay type: ADME, tissue-based
[7] = Fraction unbound in rat blood; assay type: ADME, tissue-based
[8] = Fraction unbound in rat plasma; assay type: ADME, cell-free
[9] = Total blood clearance in rat blood at 0.5 mg/kg, iv; assay type: ADME, organism-based
[10] = Ratio of drug level in brain to blood in rat; assay type: ADME, tissue-based; settings: read-out: Kbb
[11] = Oral bioavailability in rat at 3 mg/kg; assay type: ADME, organism-based; settings: in vivo

Chain of Voltage-gated inwardly rectifying potassium channel KCNH2 (Q12809 whole entry): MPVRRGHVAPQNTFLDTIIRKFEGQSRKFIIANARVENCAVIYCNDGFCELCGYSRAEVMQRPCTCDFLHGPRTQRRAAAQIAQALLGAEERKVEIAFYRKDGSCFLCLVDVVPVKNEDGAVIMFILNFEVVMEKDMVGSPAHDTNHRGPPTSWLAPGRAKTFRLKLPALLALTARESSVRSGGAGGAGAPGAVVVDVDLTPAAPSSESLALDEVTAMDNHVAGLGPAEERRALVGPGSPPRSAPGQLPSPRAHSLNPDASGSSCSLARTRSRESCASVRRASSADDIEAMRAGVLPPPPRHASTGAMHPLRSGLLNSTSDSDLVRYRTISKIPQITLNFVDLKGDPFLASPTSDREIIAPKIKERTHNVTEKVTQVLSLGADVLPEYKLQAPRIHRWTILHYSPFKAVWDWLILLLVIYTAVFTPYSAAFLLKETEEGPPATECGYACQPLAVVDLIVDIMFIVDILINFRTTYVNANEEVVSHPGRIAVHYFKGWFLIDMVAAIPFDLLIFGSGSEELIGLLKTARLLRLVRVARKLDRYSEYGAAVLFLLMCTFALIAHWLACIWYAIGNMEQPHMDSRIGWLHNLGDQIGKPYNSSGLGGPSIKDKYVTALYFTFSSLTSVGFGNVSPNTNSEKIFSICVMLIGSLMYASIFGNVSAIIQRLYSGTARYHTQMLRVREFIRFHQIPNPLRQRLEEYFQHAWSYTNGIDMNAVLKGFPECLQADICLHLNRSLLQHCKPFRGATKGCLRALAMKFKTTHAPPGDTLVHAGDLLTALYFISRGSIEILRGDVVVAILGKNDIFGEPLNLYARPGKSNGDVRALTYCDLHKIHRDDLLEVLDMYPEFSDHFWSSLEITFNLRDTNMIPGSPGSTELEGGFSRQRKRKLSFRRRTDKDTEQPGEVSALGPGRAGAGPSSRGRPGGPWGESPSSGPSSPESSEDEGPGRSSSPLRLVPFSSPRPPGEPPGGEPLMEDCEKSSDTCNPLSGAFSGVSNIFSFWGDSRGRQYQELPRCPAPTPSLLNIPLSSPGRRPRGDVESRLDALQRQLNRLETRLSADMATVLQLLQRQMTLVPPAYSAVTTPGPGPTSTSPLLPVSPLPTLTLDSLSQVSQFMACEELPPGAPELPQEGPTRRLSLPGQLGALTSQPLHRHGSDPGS

Compound	IC50 [1]	IC50 [2]	log(activity) [3]	Selectivity ratio [4]	further results
C[C@@H](C(N)=O)N1CCc2cc(OCc3ccccc3F)ccc2C1	> 79.4 µM				
NC(=O)[C@H]1CC[C@@H](c2ccc(OCc3ccccc3F)cc2)N1	63.1 µM	10 µM	-5.4		
C[C@@H](Oc1ccc([C@H]2CC[C@@H](C(N)=O)N2)cc1)c1ccccc1	31.6 µM	3.98 µM	-5.5	9	
C[C@@H](C(N)=O)N1CCCC1c1ccc(OCc2ccccc2F)cc1 (some centres not stated) [listing 1 of 2 here]			-5.5	14	
NC(=O)CN1Cc2ccc(OCc3ccccc3F)cc2C1	> 100 µM				
NC(=O)[C@@H]1CCCN1Cc1ccc(OCc2ccccc2F)cc1	79.4 µM		-5.8	64	inhibition (INH) [2]: Active
NC(=O)[C@H]1CC[C@H](c2ccc(OCc3ccccc3F)cc2)N1	> 79.4 µM	6.31 µM	-5.4		
NC(=O)CNCc1ccc(OCc2ccccc2F)cc1	50.1 µM		-5.4	11	
NC(=O)[C@@H]1CC[C@H](c2ccc(OCc3ccccc3F)cn2)N1	63.1 µM	15.8 µM	-4.8	6	
NC(=O)[C@@H]1CSC[C@H](c2ccc(OCc3cccc(F)c3)cc2)N1 (racemic)	> 89.1 µM		< -4.05		
NCC1(CC(=O)O)CCCCC1					Activity [5]: Active
N#Cc1ccccc1Oc1ccc([C@H]2CC[C@@H](C(N)=O)N2)cc1	> 100 µM	3.98 µM	-4.6		fraction unbound [6]: 0.076; fraction unbound [7]: 0.12
NC(=O)C1Cc2cc(OCc3ccccc3F)ccc2CN1 (configuration not stated)	20 µM		-4.8	1.3	
NC(=O)[C@@H]1CC[C@H](c2ccc(Oc3cccc(F)c3)cc2)N1	100 µM	7.94 µM	-5.5	29	
O=C1NCCC1NCc1ccc(OCc2ccccc2F)cc1 (configuration not stated)	126 µM		-4.8	8	
N#Cc1ccc(COc2ccc([C@H]3CC[C@@H](C(N)=O)N3)cc2)cc1	> 63.1 µM	7.94 µM	-5		
NC(=O)CN1CCOc2cc(OCc3ccccc3)ccc2C1	> 79.4 µM				
NC(=O)[C@@H]1CC[C@H](c2ccc(OCc3ccccc3F)cc2F)N1	> 100 µM	12.6 µM	-5.6	42	fraction unbound [6]: 0.009
C[C@H](NC1CCCc2cc(OCc3ccccc3F)ccc21)C(N)=O (some centres not stated)	63.1 µM		-5.6	24	inhibition (INH) [2]: Active
CN1[C@@H](c2ccc(OCc3ccccc3F)cc2)CC[C@H]1C(N)=O	> 100 µM	50.1 µM	-4.4	2	
NC(=O)[C@@H]1CC[C@@H](c2ccc(OCc3ccccc3F)cc2)N1	100 µM	5.01 µM	-5.5		
NC(=O)[C@@H]1CC[C@H](c2ccc(Oc3ccc(F)cc3)cc2)N1	> 100 µM	5.01 µM	-5.3		fraction unbound [6]: 0.016; fraction unbound [8]: 0.11

Compound	IC50 [1]	IC50 [2]	log(activity) [3]	Selectivity ratio [4]	further results
NC(=O)C1CCC(c2ccc(OCc3ccccc3F)cc2)N1 (configuration not stated)	63.1 to 100 µM		-5.4		
NC(=O)[C@@H]1CC[C@H](c2ccc(Oc3ccccc3)cc2)N1	100 µM	12.6 µM	-5.4	31	clearance [9]: 40 mL/min/kg; Kp [10]: 4.8; bioavailability [11]: 25%
NC(=O)[C@@H]1CC[C@H](c2ccc(OCc3ccc(F)cc3)cc2)N1	> 63.1 µM	7.94 µM	-5		clearance [9]: 91 mL/min/kg; Kp [10]: 3.5; bioavailability [11]: 31%
CNC(=O)[C@@H]1CC[C@H](c2ccc(OCc3ccccc3F)cc2)N1	> 63.1 µM	25.1 µM	-5.3		fraction unbound [6]: 0.015
N#Cc1ccccc1COc1ccc([C@H]2CC[C@@H](C(N)=O)N2)cc1	> 63.1 µM	15.8 µM	-5.3		clearance [9]: 37 mL/min/kg; Kp [10]: 0.8; fraction unbound [6]: 0.063; bioavailability [11]: 39%; fraction unbound [8]: 0.12
N#Cc1cccc(COc2ccc([C@H]3CC[C@@H](C(N)=O)N3)cc2)c1	> 63.1 µM		-5.2		
NC(=O)[C@H]1CCC[C@@H](c2ccc(OCc3cccc(F)c3)cc2)N1 (stereo in doubt)	39.8 µM	3.16 µM	-5.4	11	
C[C@H](NC1CCOc2cc(OCc3ccccc3F)ccc21)C(N)=O (some centres not stated)	> 79.4 µM				
C[C@@H](C(N)=O)N1CCCC1c1ccc(OCc2ccccc2F)cc1 (single isomer, unassigned; isomer 2) [listing 1 of 2 here]			-5.9	29	
NC(=O)[C@@H]1CC[C@H](c2ccc(OCc3cccc(F)c3)cc2)N1	> 100 µM	3.16 µM	-5.5		fraction unbound [6]: 0.01; fraction unbound [8]: 0.033
N#Cc1cc([C@H]2CC[C@@H](C(N)=O)N2)ccc1OCc1ccccc1F	> 50.1 µM		-4.8		
CC(C(N)=O)N1CCOc2cc(OCc3ccccc3F)ccc2C1 (configuration not stated)	> 63.1 µM		-4.6		
NC(=O)CN1CCCc2cc(OCc3ccccc3F)ccc2C1	> 79.4 µM				
NC(=O)[C@@H]1CSc2cc(OCc3ccccc3F)ccc2CN1	> 100 µM		-4.7		
NC(=O)[C@@H]1CCC[C@H](c2ccc(OCc3cccc(F)c3)cc2)N1 (stereo in doubt)	39.8 µM	31.6 µM	-5.4	7	fraction unbound [6]: 0.01; fraction unbound [8]: 0.04
C[C@@H](C(N)=O)N1CCCC1c1ccc(OCc2ccccc2F)cc1 (single isomer, unassigned; isomer 2) [listing 2 of 2 here]	39.8 µM				
NC(=O)[C@@H]1CC[C@H](c2ccc(OCc3ccccc3)cc2)N1	> 63.1 µM	7.94 µM	-5.6	37	
NC(=O)[C@@H]1CC[C@H](c2cccc(Oc3ccccc3)c2)N1	> 100 µM	63.1 µM	-4.7		
NC(=O)CNC1CCc2cc(OCc3ccccc3F)ccc21 (configuration not stated)	31.6 µM		-5.5	1.3	inhibition (INH) [2]: Active
C[C@@H](C(N)=O)N1CCCC1c1ccc(OCc2ccccc2F)cc1 (some centres not stated) [listing 2 of 2 here]	50.1 µM				inhibition (INH) [2]: Active
COc1cc([C@H]2CC[C@@H](C(N)=O)N2)ccc1OCc1ccccc1F	63.1 µM	3.98 µM	-5.2	10	fraction unbound [6]: 0.033
O=C1CN(Cc2ccc(OCc3ccccc3F)cc2)CCN1	> 79.4 µM				
